Reference: ChEMBL document CHEMBL1156470, “Inhibition of the activation of multiple serine proteases with a cathepsin C inhibitor requires sustained exposure to prevent pro-enzyme processing” (J Biol Chem, 2007)
Activity calls are given as the source filed them. No cut-off for these calls is given here.

Tests used:
[1] = target: T1, Neutrophil elastase (Mus musculus, UniProt Q3UP87); experiment: Inhibition of neutrophil elastase activation in beta-estradiol differentiated mouse EcoM-G cells after 24 hrs; format: cell-based
T1 sequence (Q3UP87 whole entry): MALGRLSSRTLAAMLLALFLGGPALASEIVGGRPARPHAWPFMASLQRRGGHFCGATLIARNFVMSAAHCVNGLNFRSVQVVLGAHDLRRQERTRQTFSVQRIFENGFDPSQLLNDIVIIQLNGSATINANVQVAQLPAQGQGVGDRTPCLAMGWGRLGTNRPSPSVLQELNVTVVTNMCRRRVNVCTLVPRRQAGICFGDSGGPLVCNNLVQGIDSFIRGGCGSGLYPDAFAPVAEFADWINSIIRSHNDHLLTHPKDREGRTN
Method in brief: (§1)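 EcoM-G cells (cultures <3 months old) washed and seeded at 0.5×10^6 cells/ml without β-estradiol. After 24 h, compound added in Me₂SO (final 0.5%), then cells differentiated a further 24 h, harvested and lysed. NE assayed with 400 μM MeOSuc-AAPV-AMC, CG with 1 mM Suc-AAPF-pNA (405 nm, 5 min), Pr-3 with 10 μM internally quenched substrate (ex 328/em 393 nm), all from the same lysates. IC50 from four-parameter Hill fit.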

[2] = target: T2, Neutrophil elastase (Homo sapiens, UniProt P08246); experiment: Blockade of neutrophil elastase processing in human U937 cells after 7 days by fluorogenic substrate cleavage assay; format: cell-based, U-937
T2 sequence (P08246 whole entry): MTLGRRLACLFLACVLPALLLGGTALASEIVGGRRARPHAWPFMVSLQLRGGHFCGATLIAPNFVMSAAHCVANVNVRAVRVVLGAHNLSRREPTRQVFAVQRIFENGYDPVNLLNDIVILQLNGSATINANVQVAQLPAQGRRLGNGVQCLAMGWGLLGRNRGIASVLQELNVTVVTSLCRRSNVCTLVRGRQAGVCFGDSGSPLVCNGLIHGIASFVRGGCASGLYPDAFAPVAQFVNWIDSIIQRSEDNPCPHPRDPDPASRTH
Method in brief: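 U937 seeded at 1×10^5 cells/ml with vehicle or inhibitor, passaged and diluted 10-fold into fresh medium with compound on days 3 and 5, harvested day 7. Cells washed and lysed in 20 mM Tris pH 7.5, 100 mM NaCl, 0.2% NP-40. NE rate measured with 400 μM MeOSuc-AAPV-AMC (ex 370/em 450 nm, 10 min). % inhibition vs vehicle, four wells per point.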

[3] = target: T3, Cathepsin G (Mus musculus, UniProt P28293); experiment: Inhibition of cathepsin G activation in beta-estradiol differentiated mouse EcoM-G cells after 24 hrs; format: cell-based; method in brief: as §1
T3 sequence (P28293 whole entry): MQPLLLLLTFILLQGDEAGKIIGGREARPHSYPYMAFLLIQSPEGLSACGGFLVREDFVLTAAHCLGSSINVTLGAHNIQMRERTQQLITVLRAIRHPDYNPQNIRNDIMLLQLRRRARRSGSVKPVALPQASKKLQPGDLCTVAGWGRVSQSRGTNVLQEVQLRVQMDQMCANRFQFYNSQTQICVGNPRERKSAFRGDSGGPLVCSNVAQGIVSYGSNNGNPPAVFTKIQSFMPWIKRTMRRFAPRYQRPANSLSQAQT

[4] = tested on: U-937; experiment: Effect on neutrophil elastase protein expression in human U937 cells at 30 uM after 7 days by Western blot; format: functional, cell-based
[5] = target: T4, Dipeptidyl peptidase 1 (Homo sapiens, UniProt P53634); experiment: Inhibition of intracellular cathepsin C active site in human U937 cells assessed as reduction of Ala-4[125I]Phe-DMK labeled 23 kDa protein at 10 uM by autoradiography based pulse chase assay; format: cell-based; conditions: U-937
Method in brief: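 U937 cells (200,000) preincubated 30 min with 10 μM competitor or 0.5% Me₂SO, then labelled 15 min with 0.5 nM Ala-4-[¹²⁵I]Phe-DMK. Quenched with 1 μM unlabelled probe, washed, and lysed in 20 mM MES pH 6.0, 50 mM NaCl, 0.5% NP-40. Run on reducing 10–20% SDS-PAGE; film exposed 6–24 h.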

[6] = target: T5, Pro-cathepsin H (Homo sapiens, UniProt P09668); experiment: Inhibition of human recombinant cathepsin H after 10 mins
T5 sequence (P09668 whole entry): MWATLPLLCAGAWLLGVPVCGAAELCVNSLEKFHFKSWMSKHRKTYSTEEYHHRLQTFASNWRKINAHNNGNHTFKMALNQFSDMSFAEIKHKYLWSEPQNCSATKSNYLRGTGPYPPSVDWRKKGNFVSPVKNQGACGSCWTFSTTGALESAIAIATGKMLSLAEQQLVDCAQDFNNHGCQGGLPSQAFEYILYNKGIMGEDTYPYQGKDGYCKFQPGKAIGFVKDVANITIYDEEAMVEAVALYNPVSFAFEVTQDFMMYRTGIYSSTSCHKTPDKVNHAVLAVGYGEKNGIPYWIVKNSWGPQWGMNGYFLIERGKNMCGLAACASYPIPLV

[7] = target: T4, Dipeptidyl peptidase 1; experiment: Inhibition of human recombinant cathepsin C after 10 mins
Method in brief: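 Recombinant human cathepsin C at 1 nM in 25 mM MES pH 6.0, 50 mM NaCl, 5 mM DTT, with 50 μM Gly-Arg-AMC (twice Km). Enzyme preincubated with inhibitor 10 min, then substrate added, at room temperature. Fluorogenic AMC release.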

[8] = target: T6, Cathepsin G (Homo sapiens, UniProt P08311); experiment: Inhibition of cathepsin G in human U937 cells; format: cell-based, U-937
T6 sequence (P08311 whole entry): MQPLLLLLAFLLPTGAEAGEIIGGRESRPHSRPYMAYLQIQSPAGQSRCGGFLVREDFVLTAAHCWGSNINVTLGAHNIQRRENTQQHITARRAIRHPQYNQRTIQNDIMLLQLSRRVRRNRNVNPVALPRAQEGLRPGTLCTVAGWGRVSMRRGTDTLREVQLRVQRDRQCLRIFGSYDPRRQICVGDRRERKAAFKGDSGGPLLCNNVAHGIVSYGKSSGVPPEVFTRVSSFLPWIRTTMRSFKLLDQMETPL

[9] = target: T6, Cathepsin G; experiment: Blockade of cathepsin G processing in human U937 cells by densitometry; format: cell-based, U-937
Method in brief: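 U937 cells washed, plated at 2×10^6 cells/ml in methionine/glutamine-free RPMI, inhibitor or 0.5% Me₂SO added during 30 min starvation, pulsed with [³⁵S]methionine (10 μCi/ml) 30 min, re-seeded in complete medium with inhibitor and chased 3 h. Lysates bound to aprotinin-agarose 1 h at room temperature, SDS-PAGE and fluorography. CG band quantitated by densitometry as % inhibition vs vehicle.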

[10] = target: T7, Neutrophil elastase (Mus musculus) (UniProt Q3UP87); conditions: EcoM-G, 1 uM
T7 sequence (whole entry): T1 sequence (Q3UP87 whole entry)

[11] = target: Cathepsin B (Homo sapiens, UniProt P07858); experiment: Inhibition of human recombinant cathepsin B after 10 mins

T4 sequence (P53634 25-134 limits assumed): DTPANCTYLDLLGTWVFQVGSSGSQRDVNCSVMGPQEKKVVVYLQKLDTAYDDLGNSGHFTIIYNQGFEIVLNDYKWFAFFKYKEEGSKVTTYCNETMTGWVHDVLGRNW
T4 sequence (P53634 231-394 limits assumed): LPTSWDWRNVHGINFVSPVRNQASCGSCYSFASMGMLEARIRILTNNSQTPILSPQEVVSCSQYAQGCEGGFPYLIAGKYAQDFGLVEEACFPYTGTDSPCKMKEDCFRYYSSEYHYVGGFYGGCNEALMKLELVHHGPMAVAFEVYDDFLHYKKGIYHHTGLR
T4 sequence (P53634 395-463 limits assumed): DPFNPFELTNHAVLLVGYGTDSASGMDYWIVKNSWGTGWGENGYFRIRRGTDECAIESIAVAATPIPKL

## N#C[C@@]1(NC(=O)[C@@H](N)Cc2cccs2)C[C@@H]1c1ccccc1.O=C(O)C(F)(F)F
[1]
  IC50: 160 nM
[2]
  IC50: 220 nM
[3]
  IC50: 480 nM
[4]
  Activity: inactive
[5]
  Activity: Active
[6]
  IC50: > 50000 nM
[7]
  IC50: 14 nM
[8]
  IC50: > 50000 nM
[9]
  IC50: 150 nM
[10]
  inhibition: 80%
[11]
  IC50: > 50000 nM
